{"source": "ChEMBL document CHEMBL1275591", "about": "“Cellular pharmacodynamics of the novel biaryloxazolidinone radezolid: studies with infected phagocytic and nonphagocytic cells, using Staphylococcus aureus, Staphylococcus epidermidis, Listeria monocytogenes, and Legionella pneumophila” (Antimicrob Agents Chemother, 2010)", "key": {"[1]": {"test_system": "Staphylococcus aureus", "test": "Antimicrobial activity against Staphylococcus aureus ATCC 25923 assessed as log reduction in bacterial count at 1 mg/L after 5 hrs", "assay_type": "functional", "method_in_brief": "(§1)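 Time-course test with S. aureus ATCC 25923, either in Mueller-Hinton broth or after phagocytosis by THP-1 cells. Samples were taken over a 5 h incubation with drug at 1 mg/liter. Read-out was the change in CFU relative to the initial inoculum, reported as means.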"}, "[2]": {"test_system": "HUVEC", "test": "Ratio of drug level for cellular to extracellular region of Staphylococcus aureus infected HUVEC cells at 4 mg/liter after 24 hrs", "assay_type": "ADME, cell-based", "conditions": "human", "method_in_brief": "(§2)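 Cells were exposed to [14C]radezolid for 2 or 24 h. Cell-associated drug in lysates was measured by liquid scintillation counting (detection limit 0.003 mg/liter; linear 0.01–0.78 mg/liter). Content was normalised to cell protein (Lowry). It was converted to apparent cellular concentration at 5 μl per mg protein and expressed relative to the extracellular concentration.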"}, "[3]": {"test_system": "Staphylococcus aureus", "test": "Antimicrobial activity against community acquired methicillin-resistant Staphylococcus aureus NRS192 after 24 hrs", "assay_type": "functional", "conditions": "NRS192, 24 h"}, "[4]": {"test_system": "Staphylococcus aureus", "test": "Antimicrobial activity against methicillin-susceptible Staphylococcus aureus SA040 after 24 hrs", "assay_type": "functional", "conditions": "SA040, 24 h"}, "[5]": {"test_system": "Staphylococcus epidermidis", "test": "Antimicrobial activity against Staphylococcus epidermidis SA362 after 24 hrs", "assay_type": "functional", "conditions": "SA362, 24 h"}, "[6]": {"test_system": "Staphylococcus aureus", "test": "Antimicrobial activity against hospital acquired methicillin-resistant, vancomycin resistant Staphylococcus aureus VRS1 after 24 hrs", "assay_type": "functional", "conditions": "VRS1, 24 h"}, "[7]": {"test_system": "Staphylococcus aureus", "test": "Bacteriostatic activity against linezolid-susceptible Staphylococcus aureus SA238 infected in human osteoblasts cells after 24 hrs", "assay_type": "functional", "method_in_brief": "(§3)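 Adherent nonphagocytic cells were infected at 5 × 10^7 to 1 × 10^8 bacteria/ml with 2 h phagocytosis. Cells used: Calu-3 bronchial epithelium grown in uncoated flasks, neonatal foreskin keratinocytes on collagen-coated wells, primary human osteoblasts, and primary rat embryo fibroblasts. Antibiotic was then given over a concentration range for 24 h. Cs came from a sigmoidal fit of CFU change.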"}, "[8]": {"test_system": "Staphylococcus aureus", "test": "Antimicrobial activity against linezolid-susceptible Staphylococcus aureus ATCC 33591 infected in THP1 cells assessed as log reduction in bacterial count after 24 hrs", "assay_type": "functional, THP-1", "method_in_brief": "(§4)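 Bacteria were phagocytosed by human THP-1 macrophage-like cells, then exposed to a range of drug concentrations for a fixed time: 24 h for S. aureus, S. epidermidis and L. monocytogenes, 48 h for L. pneumophila. Change in CFU versus the initial inoculum was fitted with a sigmoidal curve to give Emin, Emax (relative maximal efficacy), EC50 and static concentration (Cs).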"}, "[9]": {"test_system": "Staphylococcus aureus", "test": "Antimicrobial activity against methicillin-resistant, vancomycin intermediate Staphylococcus aureus NRS18 after 24 hrs", "assay_type": "functional", "conditions": "NRS18, 24 h"}, "[10]": {"test_system": "Staphylococcus aureus", "test": "Bacteriostatic activity against linezolid-resistant Staphylococcus aureus SA238L infected in rat fibroblast cells after 24 hrs", "assay_type": "functional", "method_in_brief": "as §3"}, "[11]": {"test_system": "Staphylococcus aureus", "test": "Bacteriostatic activity against linezolid-susceptible Staphylococcus aureus SA238 infected in human epidermal keratinocytes cells after 24 hrs", "assay_type": "functional", "method_in_brief": "as §3"}, "[12]": {"test_system": "Staphylococcus aureus", "test": "Bacteriostatic activity against linezolid-susceptible Staphylococcus aureus SA040 infected in THP1 cells after 24 hrs", "assay_type": "functional, THP-1", "method_in_brief": "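Human THP-1 myelomonocytic (macrophage-like) cells infected with S. aureus, then exposed 24 h to a range of antibiotic concentrations. CFU change was measured against the initial inoculum. A sigmoidal dose-response curve was fitted to give Emin, Emax and EC50, and the apparent static concentration (Cs) was taken from the fit.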"}, "[13]": {"test_system": "Staphylococcus aureus", "test": "Antimicrobial activity against linezolid-susceptible Staphylococcus aureus NRS18 infected in THP1 cells after 24 hrs", "assay_type": "functional, organism-based", "conditions": "NRS18, THP-1, 24 h", "method_in_brief": "as §4"}, "[14]": {"test_system": "Staphylococcus aureus", "test": "Antimicrobial activity against linezolid-resistant Staphylococcus aureus SA238L infected in Calu-3 cells assessed as log reduction in bacterial count after 24 hrs", "assay_type": "functional", "method_in_brief": "(§5)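 S. aureus was internalized by adherent nonphagocytic cells: Calu-3, HUVEC, keratinocytes on collagen-coated wells, osteoblasts, or rat embryo fibroblasts. Inoculum was 5 × 10^7 to 1 × 10^8 bacteria/ml with 2 h phagocytosis (HUVEC: 2 × 10^6/ml, 1 h). Cells were then exposed to graded drug concentrations for 24 h. CFU change versus the original inoculum was fitted sigmoidally for Emax and Cs.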"}, "[15]": {"test_system": "HUVEC", "test": "Ratio of drug level for cellular to extracellular region of Staphylococcus aureus infected HUVEC cells at 4 mg/liter after 2 hrs", "assay_type": "ADME, cell-based", "conditions": "human", "method_in_brief": "as §2"}, "[16]": {"test_system": "Staphylococcus aureus", "test": "Bacteriostatic activity against linezolid-susceptible Staphylococcus aureus SA238 infected in rat fibroblast cells after 24 hrs", "assay_type": "functional", "method_in_brief": "as §3"}, "[17]": {"test_system": "Staphylococcus aureus", "test": "Bacteriostatic activity against linezolid-susceptible Staphylococcus aureus SA238 infected in Calu-3 cells after 24 hrs", "assay_type": "functional", "method_in_brief": "as §3"}, "[18]": {"test_system": "Staphylococcus aureus", "test": "Antimicrobial activity against linezolid-resistant Staphylococcus aureus SA238L infected in HUVEC cells assessed as log reduction in bacterial count after 24 hrs", "assay_type": "functional", "method_in_brief": "as §5"}, "[19]": {"test_system": "Staphylococcus aureus", "test": "Bacteriostatic activity against linezolid-susceptible Staphylococcus aureus SA238 infected in THP1 cells at pH 7.4 after 24 hrs", "assay_type": "functional, THP-1"}, "[20]": {"test_system": "Staphylococcus aureus", "test": "Antimicrobial activity against linezolid resistant methicillin-susceptible Staphylococcus aureus SA040L after 24 hrs", "assay_type": "functional"}, "[21]": {"test_system": "Staphylococcus aureus", "test": "Bacteriostatic activity against linezolid-susceptible Staphylococcus aureus SA238 infected in THP1 cells at pH 5.5 after 24 hrs", "assay_type": "functional, THP-1"}, "[22]": {"test_system": "Staphylococcus aureus", "test": "Antimicrobial activity against linezolid-susceptible Staphylococcus aureus SA238 infected in human epidermal keratinocytes cells assessed as log reduction in bacterial count after 24 hrs", "assay_type": "functional", "method_in_brief": "as §5"}, "[23]": {"test_system": "Legionella pneumophila", "test": "Antimicrobial activity against Legionella pneumophila ATCC 33153 infected in THP1 cells after 48hrs", "assay_type": "functional, organism-based", "conditions": "ATCC 33153, THP-1, 48 h", "method_in_brief": "as §4"}, "[24]": {"test": "Ratio of drug level for cellular to extracellular region of Staphylococcus aureus infected human keratinocyte at 4 mg/liter after 24 hrs", "assay_type": "ADME, cell-based", "method_in_brief": "as §2"}, "[25]": {"test_system": "Staphylococcus aureus", "test": "Antimicrobial activity against community acquired methicillin-resistant Staphylococcus aureus NRS384 after 24 hrs", "assay_type": "functional", "conditions": "NRS384, 24 h"}, "[26]": {"test_system": "Staphylococcus aureus", "test": "Antimicrobial activity against linezolid-susceptible Staphylococcus aureus ATCC 25923 infected in THP1 cells assessed as log reduction in bacterial count after 24 hrs", "assay_type": "functional, THP-1", "method_in_brief": "as §4"}, "[27]": {"test_system": "Staphylococcus aureus", "test": "Antimicrobial activity against Staphylococcus aureus ATCC 25923 infected in THP-1 cells assessed as log reduction in bacterial count at 1 mg/L after 5 hrs", "assay_type": "functional", "method_in_brief": "as §1"}, "[28]": {"test_system": "Staphylococcus aureus", "test": "Bacteriostatic activity against linezolid-resistant Staphylococcus aureus SA238L infected in human epidermal keratinocytes cells after 24 hrs", "assay_type": "functional", "method_in_brief": "as §3"}, "[29]": {"test_system": "Staphylococcus aureus", "test": "Antimicrobial activity against linezolid-resistant Staphylococcus aureus SA238L infected in rat fibroblast cells assessed as log reduction in bacterial count after 24 hrs", "assay_type": "functional", "method_in_brief": "as §5"}, "[30]": {"test_system": "Staphylococcus aureus", "test": "Antimicrobial activity against linezolid-susceptible Staphylococcus aureus SA238 infected in rat fibroblast cells assessed as log reduction in bacterial count after 24 hrs", "assay_type": "functional", "method_in_brief": "as §5"}, "[31]": {"test_system": "Staphylococcus aureus", "test": "Antimicrobial activity against linezolid-resistant Staphylococcus aureus SA040L infected in THP1 cells after 24 hrs", "assay_type": "functional, organism-based", "conditions": "THP-1, 24 h", "method_in_brief": "as §4"}, "[32]": {"test_system": "Staphylococcus aureus", "test": "Bacteriostatic activity against Staphylococcus aureus infected in THP1 cells after 24 hrs", "assay_type": "functional, THP-1", "method_in_brief": "as §4"}, "[33]": {"test_system": "Staphylococcus epidermidis", "test": "Antimicrobial activity against Staphylococcus epidermidis infected in THP1 cells after 24 hrs", "assay_type": "functional, organism-based", "conditions": "THP-1, 24 h", "method_in_brief": "as §4"}, "[34]": {"test": "Ratio of drug level for cellular to extracellular region of Staphylococcus aureus infected rat fibroblast at 4 mg/liter after 2 hrs", "assay_type": "ADME, cell-based", "method_in_brief": "as §2"}}, "data": [{"smiles": "CC(=O)NC[C@H]1CN(c2ccc(-c3ccc(CNCc4cnn[nH]4)cc3)c(F)c2)C(=O)O1", "note": "[RADEZOLID]", "values": [{"measurement": "log10cfu", "setting": "[1]", "result": 2}, {"measurement": "Ratio", "setting": "[2]", "result": 10.5}, {"measurement": "MIC", "setting": "[3]", "result": 0.5, "unit": "µg/mL"}, {"measurement": "MIC", "setting": "[4]", "result": 1, "unit": "µg/mL"}, {"measurement": "MIC", "setting": "[5]", "result": 0.25, "unit": "µg/mL"}, {"measurement": "MIC", "setting": "[6]", "result": 0.5, "unit": "µg/mL"}, {"measurement": "Activity", "setting": "[7]", "result": 0.6, "unit": "mg/L"}, {"measurement": "log10cfu", "setting": "[8]", "result": -0.56}, {"measurement": "MIC", "setting": "[9]", "result": 0.25, "unit": "µg/mL"}, {"measurement": "Activity", "setting": "[10]", "result": 0.6, "unit": "mg/L"}, {"measurement": "Activity", "setting": "[11]", "result": 0.6, "unit": "mg/L"}, {"measurement": "Activity", "setting": "[12]", "result": 0.21, "unit": "mg/L"}, {"measurement": "EC50", "setting": "[13]", "result": 0.09, "unit": "µg/mL"}, {"measurement": "log10cfu", "setting": "[14]", "result": 0.6}, {"measurement": "Ratio", "setting": "[15]", "result": 9.5}, {"measurement": "Activity", "setting": "[16]", "result": 0.6, "unit": "mg/L"}, {"measurement": "Activity", "setting": "[17]", "result": 0.6, "unit": "mg/L"}, {"measurement": "log10cfu", "setting": "[18]", "result": 0.6}, {"measurement": "Activity", "setting": "[19]", "result": 1.04, "unit": "mg/L"}, {"measurement": "MIC", "setting": "[20]", "result": 2, "unit": "µg/mL"}, {"measurement": "Activity", "setting": "[21]", "result": 0.06, "unit": "mg/L"}, {"measurement": "log10cfu", "setting": "[22]", "result": 0.6}, {"measurement": "EC50", "setting": "[23]", "result": 0.47, "unit": "µg/mL"}, {"measurement": "Ratio", "setting": "[24]", "result": 16.1}, {"measurement": "MIC", "setting": "[25]", "result": 0.5, "unit": "µg/mL"}, {"measurement": "log10cfu", "setting": "[26]", "result": -0.57}, {"measurement": "log10cfu", "setting": "[27]", "result": 0.5}, {"measurement": "Activity", "setting": "[28]", "result": 0.6, "unit": "mg/L"}, {"measurement": "log10cfu", "setting": "[29]", "result": 0.6}, {"measurement": "log10cfu", "setting": "[30]", "result": 0.6}, {"measurement": "EC50", "setting": "[31]", "result": 0.14, "unit": "µg/mL"}, {"measurement": "Activity", "setting": "[32]", "result": 0.91, "unit": "mg/L"}, {"measurement": "EC50", "setting": "[33]", "result": 1.51, "unit": "µg/mL"}, {"measurement": "Ratio", "setting": "[34]", "result": 14.4}]}]}
